Structures are written as SMILES. The source made the active and inactive calls. The calls are words filed in the database; no cut-off is given here.

System in one experiment: not listed separately
Nature of the experiment: Evaluated for antidepressant activity by its ability to inhibit tetrabenazine-induced (TBZ) ptosis in mice. The format is functional. The settings on record: Mus musculus. Summed up: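 Mice given tetrabenazine to induce ptosis; inhibition of ptosis scored. Compounds were screened at 20 mg/kg ip. […] ">20" marks activity at the 20 mg/kg ip screening dose without a dose-response run.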
By ED50 is commonly meant the dose at which the effect has come halfway, by size or by number of responders. As for `CNCC(=O)N1Cc2cccc3c2N(CC3)c2ccccc21`, the median effective dose (ED50) is more than 20 mg/kg.
Still for that read-out and setting: the result for `CC1c2cccc3c2N(CC3)c2ccccc2N1C(=O)CN(C)C` (stereo unspecified) reads 13.5 mg/kg; that for `CN(C)CCC(=O)N1Cc2cccc3c2N(CC3)c2ccccc21`, more than 20 mg/kg; that for `CNCCN1Cc2cccc3c2N(CC3)c2ccccc21.O=C(O)C(=O)O`, more than 20 mg/kg.
The same measure, in the same setting: the figure for `CN(C)CCC=C1c2ccccc2CCc2ccccc21` [AMITRIPTYLINE] is 4.5 mg/kg.
For the compound `CC1c2cccc3c2N(CC3)c2ccccc2N1C(=O)CCN(C)C` (stereo unspecified), the ED50 was 16 mg/kg.
Still for that read-out and setting: the result for `CN(C)CCN1c2ccccc2N2CCc3cccc(c32)C1CCc1ccccc1.O=C(O)C(=O)O` (stereo unspecified) reads more than 20 mg/kg; that for `Br.CC1c2cccc3c2N(CC3)c2ccccc2N1CCN(C)C` (stereo unspecified), 5 mg/kg.
Still for that read-out and setting: the figure for `CN(C)CC(=O)N1Cc2cccc3c2N(CC3)c2ccccc21` is more than 20 mg/kg; for `Br.Br.CCCNCCN1c2ccccc2N2CCc3cccc(c32)C1C` (stereo unspecified) it is more than 20 mg/kg.
Still for that read-out and setting: the figure for `CN(C)CCCN1Cc2cccc3c2N(CC3)c2ccccc21.Cl.Cl` is 16 mg/kg; for `CCN(CC)CCC(=O)N1c2ccccc2N2CCc3cccc(c32)C1C` (stereo unspecified) it is more than 20 mg/kg.
In the case of `CNCC(=O)N1c2ccccc2N2CCc3cccc(c32)C1C` (stereo unspecified), the 50% effect level (ED50) was put at a dose of 2 mg/kg.
`CC1c2cccc3c2N(CC3)c2ccccc2N1C(=O)CCCN(C)C.Cl` (stereo unspecified) showed a 50% effective dose (ED50) of more than 20 mg/kg.
On the same count and under the same terms, the result for `CN(C)CCC(=O)N1c2ccccc2N2CCc3cccc(c32)C1C1CCCCC1.Cl` (stereo unspecified) reads more than 20 mg/kg; that for `Br.Br.CC1c2cccc3c2N(CC3)c2ccccc2N1CCN` (stereo unspecified), 2.2 mg/kg.
The same measure, in the same setting: the figure for `CNCCC(=O)N1c2ccccc2N2CCc3cccc(c32)C1C` (stereo unspecified) is 4 mg/kg; for `CCCNCC(=O)N1c2ccccc2N2CCc3cccc(c32)C1C` (stereo unspecified) it is more than 20 mg/kg; for `Br.Br.CNCCN1c2ccccc2N2CCc3cccc(c32)C1C` (stereo unspecified) it is 8 mg/kg.
For the compound `CC1c2cccc3c2N(CC3)c2ccccc2N1C(=O)CCN1CCCCC1` (stereo unspecified), the ED50 was more than 20 mg/kg.
On the same count and under the same terms, the figure for `CNCCCN1c2ccccc2CCc2ccccc21` [DESIPRAMINE] is 1.5 mg/kg.
The same measure, in the same setting: the result for `CC1c2cccc3c2N(CC3)c2ccccc2N1C(=O)CCN1CCN(c2ccccc2)CC1` (stereo unspecified) reads more than 20 mg/kg.
The same measure, in the same setting: the result for `Br.Br.CNCCCN1Cc2cccc3c2N(CC3)c2ccccc21` reads 1.5 mg/kg; that for `CNCCCN1c2ccccc2N2CCc3cccc(c32)C1C.Cl.Cl` (stereo unspecified), 9.5 mg/kg; that for `CCCNCCC(=O)N1c2ccccc2N2CCc3cccc(c32)C1C.Cl` (stereo unspecified), more than 20 mg/kg.

Another experiment is filed under the species Mus musculus. Nature of the experiment: Evaluated for antidepressant activity by its ability to inhibit tetrabenazine-induced (TBZ) ptosis in mice; Inactive. Format: functional, organism-based.
Conditions: not given
Consider `CNCCC(=O)N1c2ccccc2N2CCc3cc(Cl)cc(c32)C1C` (stereo unspecified), for which the ED50 result is “inactive”.
The same measure, in the same setting: the entry for `CNCCCN1c2ccccc2N2CCc3cc(Cl)cc(c32)C1C` (stereo unspecified) is “inactive”; for `CC1c2cc(Cl)cc3c2N(CC3)c2ccccc2N1C(=O)CCN(C)C` (stereo unspecified) it is “inactive”.
Consider `CNCCN1c2ccccc2N2CCc3cc(Cl)cc(c32)C1C` (stereo unspecified), for which the ED50 entry was “inactive”.
On the same count and under the same terms, the entry for `CNCC(=O)N1c2ccccc2N2CCc3cc(Cl)cc(c32)C1C` (stereo unspecified) is “inactive”.
On the same count and under the same terms, the entry for `CC1c2cc(Cl)cc3c2N(CC3)c2ccccc2N1C(=O)CN(C)C` (stereo unspecified) is “inactive”.

The values above are taken from ChEMBL document CHEMBL1121368, “7-(Aminoacyl) and 7-(aminoalkyl) derivatives of 1,2,6,7-tetrahydroindolo[1,7-ab][1,5]benzodiazepines as potential antidepressant agents” (1980).
